From article PMC5776820 (Proceedings of the National Academy of Sciences of the …, 2017)
Where no end group is shown, it is not given here.

Key:
[1] = test system: CD4 T cells of human T1D patients; details: HLA-DQ8; ref [14], [15]; cited from earlier work
[2] = test system: NOD mouse type A insulin-reactive CD4 T cells; assay: IL-2 secretion; type: cell-based; details: sample titration, IL-2 after 24 h (Fig. 2A)
Procedure, shortened: (§1)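 Equal numbers of T-cell hybridomas or TCR-transduced avatars and paraformaldehyde-fixed M12.C3.g7 (IAg7) B-lymphoma APCs are cultured overnight with peptide titrations up to 100 μg/mL. Peptides have B:19 C→A and are >95% pure, with an IAg7-binding HEL peptide as negative control. IL-2 is read by HT-2 growth/survival or ELISA. Potency is the log10 shift of parallel third-order polynomial fits versus WT8E9R (=1), averaged over three titrations.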

[3] = test system: NOD mouse type B insulin-reactive CD4 T cells; assay: IL-2 secretion; type: cell-based; details: sample titration, IL-2 after 24 h (Fig. 2A)
Procedure, shortened: as §1

IA^g7 = details: natural R at p9; ref [16]; cited from earlier work

Substance: B:11–23 peptide: versions of the B:11–23 peptide (identical between mice and humans) presented by DQ8 (LVEALYLVCGERG; ends and bridges not checked; UniProt P01308 35-47, looked up, fragment)
- human T-cell response to peptide bound to DQ8 [1]: only when B:22R is mutated to E

Substance: 8E9E: soluble mutated B:12–22 peptide, p9 R to E, B:19 C changed to A
- potency relative to WT8E9R [2]: about 100 ×
- potency compared with WT8E9R [3]: no better than the WT peptide

Substance: B:22R to E mutated peptide: B:9–23 peptide with B:22R (p9) mutated to E, earlier work
- human T-cell response to peptide bound to DQ8 [1]: dramatically improved T-cell response

Substance: SHLVEALYLVCGERG [B:9–23]
- binding to IA^g7 in R3 (IA^g7): greatly interferes with binding
